Legend:
[1] = Selectivity index, ratio of CC50 for human HepG2(2.2.15) cells to EC50 for HBV infected in human HepG2(2.2.15) cells
Procedure, shortened: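 Ratio from two 2.2.15 readouts after nine daily doses in RPMI/2% FBS. Extracellular HBV DNA was measured by quantitative blot hybridization and cytotoxicity by neutral red uptake (three cultures per concentration), both 24 h after the final dose.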

[2] = Cytotoxicity against human HepG2(2.2.15) cells after 24 hrs by neutral red assay; assay type: cell-based
Procedure, shortened: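 2.2.15 cells, RPMI 1640 with 2% FBS, dosed daily for nine consecutive days. Viability was read by neutral red uptake, absorbance of internalized dye at 510, 24 h after the last treatment, three cultures per concentration.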

Hepatitis B virus [3] = assay: Antiviral activity against HBV infected in transgenic mouse assessed as decrease in liver viral DNA level at 4 mg/kg, po administered daily for 14 days measured post last dose; assay type: functional; conditions: for ED50: Hepatitis B virus, Liver, 336 h; for ED90: dose 4 mg/kg
Procedure, shortened: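 Homozygous male and female HBV transgenic mice (founder 1.3.32; 22.2 ± 2.8 g) received drug in distilled water by oral gavage, 0.1 ml/10 g, at 7 µmol/kg (4 mg/kg) daily for 14 days. About 0.1 g liver was lysed at necropsy, and DNA was extracted with phenol-chloroform. HBV DNA was measured by qPCR normalized to GAPDH, using duplicate CTs against a dilution standard curve, in relative units/µg cell DNA.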

Hepatitis B virus [4] = assay: Antiviral activity against HBV infected in human HepG2(2.2.15) cells assessed as decrease in extracellular viral DNA level after 24 hrs by blot hybridization assay; assay type: functional, organism-based; conditions: HepG2 2.2.15, 24 h
Procedure, shortened: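 Confluent 2.2.15 cells in RPMI 1640 with 2% FBS got nine consecutive daily doses, with medium replaced daily with drug-containing medium. Six wells per concentration over two replicate plates. Cells were pelleted from the medium, which was kept at 4°C and not frozen. Extracellular HBV DNA was quantified by blot hybridization 24 h after the last dose.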

Hepatitis B virus [5] = assay: Antiviral activity against HBV harboring RNA polymerase L180M mutant gene infected in human HuH7 cells assessed as decrease in viral transient transfection after 5 days; conditions: Huh-7, 5 days
Hepatitis B virus [6] = assay: Antiviral activity against HBV harboring RNA polymerase M204I mutant gene infected in human HuH7 cells assessed as decrease in viral transient transfection after 5 days; conditions: Huh-7, 5 days
Hepatitis B virus [7] = assay: Antiviral activity against wild type HBV infected in human HuH7 cells assessed as decrease in viral transient transfection after 5 days; conditions: Huh-7, 5 days
Hepatitis B virus [8] = assay: Antiviral activity against HBV harboring RNA polymerase M204V mutant gene infected in human HuH7 cells assessed as decrease in viral transient transfection after 5 days; conditions: Huh-7, 5 days
Hepatitis B virus [9] = assay: Antiviral activity against HBV harboring RNA polymerase L180M/M204V mutant gene infected in human HuH7 cells assessed as decrease in viral transient transfection after 5 days; conditions: Huh-7, 5 days
Hepatitis B virus [10] = assay: Antiviral activity against HBV harboring RNA polymerase N236T mutant gene infected in human HuH7 cells assessed as decrease in viral transient transfection […]; assay type: functional, organism-based; conditions: Huh-7
Procedure, shortened: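 Lamivudine- and adefovir-resistant HBV mutants introduced into Huh7 cells by transient transfection. Compounds were tested in a 5-day assay.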

HepG2 [11] = assay: Drug metabolism in human HepG2 cells assessed as HPMPAp uptake at 10 uM after 48 hrs; assay type: ADME, cell-based; conditions: hepg2, 48 h
HepG2 [12] = assay: Drug metabolism in human HepG2 cells assessed as unidentified metabolite uptake at 10 uM after 48 hrs; assay type: ADME, cell-based; conditions: hepg2, 48 h
HepG2 [13] = assay: Drug metabolism in human HepG2 cells assessed as HPMPAp uptake at 10 uM after 24 hrs; assay type: ADME, cell-based; conditions: hepg2, 24 h
Procedure, shortened: (§1)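 Nearly confluent HepG2 flasks got 14C-labeled drug (final 10 µM, 50 mCi/mmol) for 24 h. Cells were washed with cold PBS, lysed in water by two freeze-thaw cycles and sonication, then extracted with cold TCA (8% final) and centrifuged at 4°C. Supernatant was counted and analyzed by SAX ion-exchange HPLC, with metabolites assigned by retention versus reference standards.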

HepG2 [14] = assay: Drug metabolism in human HepG2 cells assessed as HPMPA uptake at 10 uM after 24 hrs; assay type: ADME, cell-based; conditions: hepg2, 24 h; procedure, shortened: as §1
HepG2 [15] = assay: Drug metabolism in human HepG2 cells assessed as HPMPApp uptake at 10 uM after 48 hrs; assay type: ADME, cell-based; conditions: hepg2, 48 h
HepG2 [16] = assay: Drug metabolism in human HepG2 cells assessed as unidentified metabolite uptake at 10 uM after 24 hrs; assay type: ADME, cell-based; conditions: hepg2, 24 h; procedure, shortened: as §1
HepG2 [17] = assay: Drug metabolism in human HepG2 cells assessed as HPMPApp uptake at 10 uM after 24 hrs; assay type: ADME, cell-based; conditions: hepg2, 24 h; procedure, shortened: as §1
HepG2 [18] = assay: Drug metabolism in human HepG2 cells assessed as HPMPA uptake at 10 uM after 48 hrs; assay type: ADME, cell-based; conditions: hepg2, 48 h

SMILES	Selectivity Index [1]	CC50 at 24 h [2] [µM]	ED50 (Hepatitis B virus [3]) [µmol/kg]	ED90 (Hepatitis B virus [3]) [µmol/kg]	EC50 (Hepatitis B virus [4]) [µM]	EC90 (Hepatitis B virus [4]) [µM]	EC50 (Hepatitis B virus [5]) [µM]	EC90 (Hepatitis B virus [5]) [µM]	EC50 (Hepatitis B virus [6]) [µM]	EC90 (Hepatitis B virus [6]) [µM]	EC90 (Hepatitis B virus [7]) [µM]	EC50 (Hepatitis B virus [8]) [µM]	EC90 (Hepatitis B virus [8]) [µM]	EC50 (Hepatitis B virus [9]) [µM]	EC90 (Hepatitis B virus [9]) [µM]	EC50 (Hepatitis B virus [10]) [µM]	EC90 (Hepatitis B virus [10]) [µM]	also measured
CC(C)CCCCCCCCCCCCCCOCCCOP(=O)(O)CO[C@H](CO)Cn1cnc2c(N)ncnc21	>1657	> 300	0.082	2.96	0.059	0.181	–	–	–	–	–	–	–	–	–	–	–	–
Nc1ccn([C@@H]2CS[C@H](CO)O2)c(=O)n1 [LAMIVUDINE]	–	–	–	–	–	–	16	41	> 100	> 100	3	> 100	> 100	> 100	> 100	0.3	1.5	–
Nc1ncnc2c1ncn2C[C@@H](CO)OCP(=O)(O)O	>60	> 300	–	–	1.2	5.05	–	–	–	–	–	–	–	–	–	–	–	Drug uptake (HepG2 [11]): 70 pmol; Drug uptake (HepG2 [12]): 62 pmol; Drug uptake (HepG2 [13]): 27 pmol; Drug uptake (HepG2 [14]): 26 pmol; Drug uptake (HepG2 [15]): 13 pmol; Drug uptake (HepG2 [16]): 33 pmol; Drug uptake (HepG2 [17]): 34 pmol; Drug uptake (HepG2 [18]): 10 pmol
CC(C)(C)C(=O)OCOP(=O)(COCCn1cnc2c(N)ncnc21)OCOC(=O)C(C)(C)C [ADEFOVIR DIPIVOXIL]	–	–	0.2	3.6	–	–	2.6	7.3	2.4	8	7	1.5	7.2	2.5	7.6	14	52	EC50 (Hepatitis B virus [7]): 2 µM
CCCCCCCCCCCCCCCCCCOCCOP(=O)(O)CO[C@H](CO)Cn1cnc2c(N)ncnc21	>1422	> 300	0.35	6.91	0.076	0.211	–	–	–	–	–	–	–	–	–	–	–	–

Reference: ChEMBL document CHEMBL1649503, “Alkoxyalkyl esters of 9-(s)-(3-hydroxy-2-phosphonomethoxypropyl) adenine are potent and selective inhibitors of hepatitis B virus (HBV) replication in vitro and in HBV transgenic mice in vivo” (Antimicrob Agents Chemother, 2009)
